Experiments:
[1] = system: human liver microsomes (HLMs); conditions: cited from earlier work; for enantiomeric fraction (EF) of 1,2-shift products, HLMs: incubations with HLMs; for ratio of 3–103: 5–95: 4–95: 4’−95 (relative to 4’−95 = 1), HLMs: PCB 95 with HLMs; for enantiomeric fraction (EF) of 5-hydroxylated metabolites, HLMs: metabolism studies with HLMs
recombinant human CYP2A6 = biological target: T1, recombinant human CYP2A6 (Homo sapiens, UniProt P11509); test: PCB biotransformation assay with recombinant human CYP2A6; format: in vitro ADME; conditions: for enantiomeric fraction (EF) of OH-PCB metabolite, CYP2A6: EF = Area E1/(Area E1 + Area E2), 50 μM PCB, 60 min, 37 °C, 10 pmol/mL P450; for metabolite as percent of ΣOH-PCBs of the parent PCB, CYP2A6: racemic PCB 50 µM, 10 pmol P450/mL, 37°C, mean ± SD; for ratio of 3–103: 5–95: 4–95: 4’−95 (relative to 4’−95 = 1), recombinant CYP2A6: PCB 95 incubation
T1 sequence (P11509 1-494): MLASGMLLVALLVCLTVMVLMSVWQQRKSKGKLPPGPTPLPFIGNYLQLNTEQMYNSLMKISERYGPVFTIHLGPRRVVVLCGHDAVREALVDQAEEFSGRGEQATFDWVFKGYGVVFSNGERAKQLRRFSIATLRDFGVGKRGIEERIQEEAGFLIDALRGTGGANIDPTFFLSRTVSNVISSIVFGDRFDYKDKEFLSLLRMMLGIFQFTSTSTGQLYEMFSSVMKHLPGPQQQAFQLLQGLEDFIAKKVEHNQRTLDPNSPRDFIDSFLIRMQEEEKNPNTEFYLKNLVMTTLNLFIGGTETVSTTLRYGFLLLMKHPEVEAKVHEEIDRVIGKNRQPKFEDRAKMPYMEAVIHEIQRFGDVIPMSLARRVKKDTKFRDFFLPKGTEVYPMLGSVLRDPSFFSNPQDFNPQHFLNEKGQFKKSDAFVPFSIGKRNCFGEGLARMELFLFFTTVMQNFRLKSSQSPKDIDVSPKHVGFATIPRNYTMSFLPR

recombinant human CYP2B6 [2] = biological target: T2, recombinant human CYP2B6 (Homo sapiens, UniProt P20813); test: PCB biotransformation assay with recombinant human CYP2B6; format: in vitro ADME; conditions: for enantiomeric fraction (EF) of OH-PCB metabolite, CYP2B6: EF = Area E1/(Area E1 + Area E2), 50 μM PCB, 60 min, 37 °C, 10 pmol/mL P450; for metabolite as percent of ΣOH-PCBs of the parent PCB, CYP2B6: racemic PCB 50 µM, 10 pmol P450/mL, 37°C, mean ± SD
T2 sequence (P20813 1-491): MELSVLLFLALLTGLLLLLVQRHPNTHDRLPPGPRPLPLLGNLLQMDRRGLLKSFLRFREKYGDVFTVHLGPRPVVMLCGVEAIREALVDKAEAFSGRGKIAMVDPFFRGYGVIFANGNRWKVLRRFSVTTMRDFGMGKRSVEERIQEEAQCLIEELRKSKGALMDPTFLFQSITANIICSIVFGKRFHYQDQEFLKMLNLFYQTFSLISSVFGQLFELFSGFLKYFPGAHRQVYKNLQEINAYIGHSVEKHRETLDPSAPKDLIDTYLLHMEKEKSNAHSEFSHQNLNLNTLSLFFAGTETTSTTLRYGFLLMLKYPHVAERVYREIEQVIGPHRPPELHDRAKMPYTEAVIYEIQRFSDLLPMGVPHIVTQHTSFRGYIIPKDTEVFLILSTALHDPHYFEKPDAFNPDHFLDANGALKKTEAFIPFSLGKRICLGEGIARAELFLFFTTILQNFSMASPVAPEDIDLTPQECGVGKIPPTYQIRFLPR

recombinant human CYP2B6 [3] = biological target: T2, recombinant human CYP2B6; conditions: cited from earlier work
recombinant human CYP3A4 [4] = biological target: T3, recombinant human CYP3A4 (Homo sapiens, UniProt P08684); conditions: cited from earlier work
recombinant human CYP1A2 [5] = biological target: T4, recombinant human CYP1A2 (Homo sapiens, UniProt P05177); conditions: cited from earlier work
T4 sequence (P05177 1-516): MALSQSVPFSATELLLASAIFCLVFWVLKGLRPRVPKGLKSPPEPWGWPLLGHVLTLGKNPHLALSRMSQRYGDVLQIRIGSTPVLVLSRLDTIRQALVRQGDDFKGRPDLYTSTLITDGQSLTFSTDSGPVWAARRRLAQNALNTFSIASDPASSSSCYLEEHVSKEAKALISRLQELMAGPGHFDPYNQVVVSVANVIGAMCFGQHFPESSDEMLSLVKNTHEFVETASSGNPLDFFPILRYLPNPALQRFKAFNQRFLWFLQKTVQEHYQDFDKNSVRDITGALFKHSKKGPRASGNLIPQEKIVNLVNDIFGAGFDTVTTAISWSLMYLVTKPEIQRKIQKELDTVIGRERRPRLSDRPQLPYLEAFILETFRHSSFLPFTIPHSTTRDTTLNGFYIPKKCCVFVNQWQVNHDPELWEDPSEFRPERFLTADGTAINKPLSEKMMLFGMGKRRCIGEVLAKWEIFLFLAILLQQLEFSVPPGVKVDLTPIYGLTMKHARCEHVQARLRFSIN

recombinant human CYP2E1 = recombinant human CYP2E1 (Homo sapiens, UniProt P05181); conditions: cited from earlier work
recombinant human CYP1A2 [6] = biological target: T4, recombinant human CYP1A2; test: PCB biotransformation assay with recombinant human CYP1A2; format: in vitro ADME; conditions: racemic PCB 50 µM; 10 pmol P450/mL; 37°C
In short: (§1)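 Human P450 co-expressed with human CYP-reductase in E. coli, 10 pmol/mL, in 0.1 M phosphate pH 7.4 with 3 mM MgCl2 and NADPH-regenerating system (~1 mM NADPH final). After 5 min preincubation, racemic PCB added (50 µM final, DMSO ≤0.5% v/v); incubated up to 60 min at 37°C; stopped with ice-cold NaOH plus heating. OH-PCBs identified as methylated derivatives by high-resolution GC/TOF-MS in 60-min extracts. Control Bactosomes; triplicates.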

recombinant human CYP3A4 [7] = biological target: T3, recombinant human CYP3A4; test: PCB biotransformation assay with recombinant human CYP3A4; format: in vitro ADME; conditions: racemic PCB 50 µM; 10 pmol P450/mL; 37°C
In short: as §1

T3 sequence (P08684 whole entry): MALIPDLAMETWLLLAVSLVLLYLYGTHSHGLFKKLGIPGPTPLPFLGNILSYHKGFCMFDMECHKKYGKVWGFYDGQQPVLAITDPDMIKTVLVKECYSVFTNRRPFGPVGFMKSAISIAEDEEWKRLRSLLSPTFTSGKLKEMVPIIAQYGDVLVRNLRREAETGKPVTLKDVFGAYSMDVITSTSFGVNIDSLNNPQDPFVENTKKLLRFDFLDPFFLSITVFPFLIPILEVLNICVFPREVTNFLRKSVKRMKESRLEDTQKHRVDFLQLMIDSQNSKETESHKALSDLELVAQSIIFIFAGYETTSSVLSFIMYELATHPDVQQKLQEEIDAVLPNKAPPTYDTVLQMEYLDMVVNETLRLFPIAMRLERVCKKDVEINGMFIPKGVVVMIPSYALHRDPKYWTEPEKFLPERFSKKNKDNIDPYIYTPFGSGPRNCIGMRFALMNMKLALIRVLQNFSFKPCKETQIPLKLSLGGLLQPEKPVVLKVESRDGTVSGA
Chain of recombinant human CYP2E1 (P05181 whole entry): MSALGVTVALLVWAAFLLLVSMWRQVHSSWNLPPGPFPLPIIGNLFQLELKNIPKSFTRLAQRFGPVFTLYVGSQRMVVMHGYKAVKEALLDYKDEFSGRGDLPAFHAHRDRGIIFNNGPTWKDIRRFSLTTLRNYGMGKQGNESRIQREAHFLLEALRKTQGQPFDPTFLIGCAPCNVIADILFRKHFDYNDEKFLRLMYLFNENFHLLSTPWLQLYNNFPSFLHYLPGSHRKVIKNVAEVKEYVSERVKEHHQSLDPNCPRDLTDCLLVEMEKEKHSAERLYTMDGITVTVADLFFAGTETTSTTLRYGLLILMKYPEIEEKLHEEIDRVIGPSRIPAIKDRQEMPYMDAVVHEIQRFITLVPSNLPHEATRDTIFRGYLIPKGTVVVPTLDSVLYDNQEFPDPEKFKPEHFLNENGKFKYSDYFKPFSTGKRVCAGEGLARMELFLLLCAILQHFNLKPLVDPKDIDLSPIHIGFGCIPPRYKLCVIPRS

SMILES: Oc1c(Cl)cc(Cl)c(-c2ccc(Cl)cc2Cl)c1Cl [3–100]
- enantiomeric fraction (EF) of 1,2-shift products, HLMs [1]: 0.85
- enantiomeric fraction (EF) of OH-PCB metabolite, CYP2A6 (recombinant human CYP2A6): 0.92
- metabolite as percent of ΣOH-PCBs of the parent PCB, CYP2A6 (recombinant human CYP2A6): 81 ± 2%

SMILES: Oc1c(Cl)cc(Cl)c(-c2cc(Cl)ccc2Cl)c1Cl [3–103]
- ratio of 3–103: 5–95: 4–95: 4’−95 (relative to 4’−95 = 1), HLMs [1]: 0.11
- enantiomeric fraction (EF) of OH-PCB metabolite, CYP2A6 (recombinant human CYP2A6): 0.99
- ratio of 3–103: 5–95: 4–95: 4’−95 (relative to 4’−95 = 1), recombinant CYP2A6 (recombinant human CYP2A6): 0.11

SMILES: Oc1c(Cl)cc(Cl)c(-c2ccc(Cl)c(Cl)c2Cl)c1Cl [3’−140]
- enantiomeric fraction (EF) of 1,2-shift products, HLMs [1]: 0.84
- metabolite as percent of ΣOH-PCBs of the parent PCB, CYP2A6 (recombinant human CYP2A6): 67 ± 1%

SMILES: Oc1cc(Cl)c(-c2ccc(Cl)cc2Cl)c(Cl)c1Cl [4–91]
- enantiomeric fraction (EF) of OH-PCB metabolite, CYP2B6 (recombinant human CYP2B6 [2]): 0.60
- enantiomeric fraction (EF) of OH-PCB metabolite, CYP2A6 (recombinant human CYP2A6): 0.39

SMILES: Oc1cc(Cl)c(-c2c(Cl)ccc(Cl)c2Cl)c(Cl)c1Cl [4–136]
- enantiomeric fraction (EF) of OH-PCB metabolite, CYP2A6 (recombinant human CYP2A6): 0.10
- metabolite as percent of ΣOH-PCBs of the parent PCB, CYP2A6 (recombinant human CYP2A6): 64 ± 2%

SMILES: Oc1cc(Cl)c(Cl)c(-c2ccc(Cl)cc2Cl)c1Cl [5–91]
- enantiomeric fraction (EF) of OH-PCB metabolite, CYP2B6 (recombinant human CYP2B6 [2]): 0.49
- metabolite as percent of ΣOH-PCBs of the parent PCB, CYP2B6 (recombinant human CYP2B6 [2]): 98.4 ± 0.1%
- enantiomeric fraction (EF) of 5-hydroxylated metabolites, HLMs [1]: 0.47

SMILES: Oc1cc(Cl)c(Cl)c(-c2cc(Cl)ccc2Cl)c1Cl [5–95]
- formation rate by CYP2B6, times lower compared to CYP2A6 (recombinant human CYP2B6 [2]; PCB 95 incubation): 2 times
- ratio of 3–103: 5–95: 4–95: 4’−95 (relative to 4’−95 = 1), HLMs [1]: 0.06
- ratio of 3–103: 5–95: 4–95: 4’−95 (relative to 4’−95 = 1), recombinant CYP2A6 (recombinant human CYP2A6): 0.04

SMILES: Oc1cc(Cl)c(Cl)c(-c2c(Cl)ccc(Cl)c2Cl)c1Cl [5–136]
- enantiomeric fraction (EF) of OH-PCB metabolite, CYP2B6 (recombinant human CYP2B6 [2]): 0.50
- metabolite as percent of ΣOH-PCBs of the parent PCB, CYP2B6 (recombinant human CYP2B6 [2]): 94 ± 0.3%
- ratio of 5–136: 4–136 (4–136 = 1), HLMs ([1]; PCB 136 with HLMs): 0.39
- ratio of 5–136: 4–136 (4–136 = 1), HLMs, earlier study ([1]; PCB 136 with HLMs): 1.3
- enantiomeric fraction (EF) of 5-hydroxylated metabolites, HLMs [1]: 0.31
- ratio of 5–136: 4–136 (4–136 = 1) formed with CYP2A6 (recombinant human CYP2A6; PCB 136 incubation): 0.3

SMILES: Oc1cc(Cl)c(Cl)c(-c2ccc(Cl)c(Cl)c2Cl)c1Cl [5’−132]
- enantiomeric fraction (EF) of OH-PCB metabolite, CYP2B6 (recombinant human CYP2B6 [2]): 0.32
- metabolite as percent of ΣOH-PCBs of the parent PCB, CYP2B6 (recombinant human CYP2B6 [2]): 81 ± 7%
- enantiomeric fraction (EF) of 5-hydroxylated metabolites, HLMs [1]: 0.19

SMILES: Clc1ccc(Cl)c(-c2cc(Cl)ccc2Cl)c1 [PCB 52, 2,2’,5,5’-tetrachlorobiphenyl]
- oxidation by CYP2B6, earlier studies (recombinant human CYP2B6 [3]): did not observe any oxidation
- metabolism by recombinant CYP3A4, earlier studies (recombinant human CYP3A4 [4]): did not metabolize
- metabolism by recombinant CYP1A2, earlier studies (recombinant human CYP1A2 [5]): did not metabolize
- oxidation by CYP2E1, earlier studies (recombinant human CYP2E1): did not observe any oxidation

SMILES: Clc1ccc(-c2c(Cl)ccc(Cl)c2Cl)c(Cl)c1 [PCB 91, 2,2’,3,4’,6-pentachlorobiphenyl]
- OH-PCB metabolites detected in incubations with CYP1A2 (recombinant human CYP1A2 [6]): no metabolites were detected
- OH-PCB metabolites detected in incubations with CYP3A4 (recombinant human CYP3A4 [7]): no metabolites were detected

SMILES: Clc1ccc(Cl)c(-c2c(Cl)ccc(Cl)c2Cl)c1 [PCB 95, 2,2’,3,5’,6-pentachlorobiphenyl]
- oxidation by CYP2B6, earlier studies (recombinant human CYP2B6 [3]): did not observe any oxidation
- metabolism by recombinant CYP3A4, earlier studies (recombinant human CYP3A4 [4]): did not metabolize
- metabolism by recombinant CYP1A2, earlier studies (recombinant human CYP1A2 [5]): did not metabolize
- oxidation by CYP2E1, earlier studies (recombinant human CYP2E1): did not observe any oxidation
- OH-PCB metabolites detected in incubations with CYP1A2 (recombinant human CYP1A2 [6]): no metabolites were detected
- OH-PCB metabolites detected in incubations with CYP3A4 (recombinant human CYP3A4 [7]): no metabolites were detected

SMILES: Clc1ccc(-c2c(Cl)ccc(Cl)c2Cl)c(Cl)c1Cl [PCB 132, 2,2’,3,3’,4,6’-hexachlorobiphenyl]
- OH-PCB metabolites detected in incubations with CYP1A2 (recombinant human CYP1A2 [6]): no metabolites were detected
- OH-PCB metabolites detected in incubations with CYP3A4 (recombinant human CYP3A4 [7]): no metabolites were detected

SMILES: Clc1ccc(Cl)c(-c2c(Cl)ccc(Cl)c2Cl)c1Cl [PCB 136, 2,2’,3,3’,6,6’-hexachlorobiphenyl]
- OH-PCB metabolites detected in incubations with CYP1A2 (recombinant human CYP1A2 [6]): no metabolites were detected
- OH-PCB metabolites detected in incubations with CYP3A4 (recombinant human CYP3A4 [7]): no metabolites were detected

Reference: PMC6380921 (Environmental science & technology, 2019)
